The MIC is the lowest concentration that inhibits growth of the organism. The low end stands for greater potency, the high end for weaker potency. Broadly, the MIC50 is an inhibitory concentration at the 50% level, which refers to growth in some studies and to a panel of isolates in others. Low readings indicate higher susceptibility, high ones lower susceptibility. What is called MIC90 is an inhibitory concentration at the 90% level, which refers to growth in some studies and to a panel of isolates in others. Read a high MIC90 as lower susceptibility.

This note sets out measurements from ChEMBL document CHEMBL1141140, “Antifungal agents. 11. N-substituted derivatives of 1-[(aryl)(4-aryl-1H-pyrrol-3-yl)methyl]-1H-imidazole: synthesis, anti-Candida activity, and QSAR studies” (2005).

In brackets after ≈: the same amount, converted by molar mass.

Holding throughout (assay type): functional
Assay [1] deals with Candida albicans. The assay can be described thus: In vitro minimal inhibitory concentration against Candida albicans with percentage of resistant strains %R = 33.33 (MIC > 64 ug/mL) at a range of 1-4 ug/mL.
The subject of assay [2] is Candida albicans. In words: In vitro concentration causing 50% inhibition of Candida albicans with percentage of resistant strains %R = 33.33 (MIC > 64 ug/mL) at a range of 1-4 ug/mL.
The subject of assay [3] is Candida albicans. The assay can be described thus: In vitro concentration causing 90% inhibition of Candida albicans with percentage of resistant strains %R = 33.33 (MIC > 64 ug/mL) at a range of 1-4 ug/mL.
In assay [4] the test system is Candida albicans. In words: Ratio of the in vitro minimal inhibitory to that of bifonazole against Candida albicans (MIC(compound)/MIC(bifonazole)). An outline of the steps:
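Broth microdilution per NCCLS M27-A2 against 12 Candida albicans strains (AIDS oropharyngeal, HIV vulvovaginitis isolates, ATCC 24433 and 20891, lab strains 3153 and CA2). Inoculum ~10^4 cells/mL in RPMI 1640, pH 7.0; DMSO stocks 6.4 mg/mL, twofold dilutions 0.016–64 μg/mL; read at 24 h, 28 °C, no visible growth. Mean MIC over strains converted to μmol/mL, divided by bifonazole MIC.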

For assay [5], the system named is Candida albicans. In words: In vitro minimal inhibitory concentration against Candida albicans with percentage of resistant strains %R = 41.66 (MIC > 64 ug/mL) at a range of 0.5-2 ug/mL.
Assay [6] has as its system Candida albicans. The assay can be described thus: In vitro concentration causing 50% inhibition of Candida albicans with percentage of resistant strains %R = 41.66 (MIC > 64 ug/mL) at a range of 0.5-2 ug/mL.
In assay [7] the test system is Candida albicans. In words: In vitro concentration causing 90% inhibition of Candida albicans with percentage of resistant strains %R = 41.66 (MIC > 64 ug/mL) at a range of 0.5-2 ug/mL.
Assay [8] relates to Candida albicans. In words: In vitro minimal inhibitory concentration against Candida albicans with percentage of resistant strains %R = 100 (MIC > 64 ug/mL) at a range > 64.
Assay [9] relates to Candida albicans. The assay can be described thus: In vitro concentration causing 50% inhibition of Candida albicans with percentage of resistant strains %R = 100 (MIC > 64 ug/mL) at a range > 64.
Assay [10] deals with Candida albicans. The assay can be described thus: In vitro concentration causing 90% inhibition of Candida albicans with percentage of resistant strains %R = 100 (MIC > 64 ug/mL) at a range > 64.
Assay [11] has as its system Candida albicans. In words: In vitro minimal inhibitory concentration against Candida albicans with percentage of resistant strains %R = 16 (MIC > 64 ug/mL) at a range of 2-32 ug/mL.
Assay [12] concerns Candida albicans. In words: In vitro concentration causing 50% inhibition of Candida albicans with percentage of resistant strains %R = 16 (MIC > 64 ug/mL) at a range of 2-32 ug/mL.
Assay [13] relates to Candida albicans. The assay can be described thus: In vitro concentration causing 90% inhibition of Candida albicans with percentage of resistant strains %R = 16 (MIC > 64 ug/mL) at a range of 2-32 ug/mL.
For assay [14], the system named is Candida albicans. In words: In vitro minimal inhibitory concentration against Candida albicans with percentage of resistant strains %R = 41.66 (MIC > 64 ug/mL) at a range of 0.25-4 ug/mL.
Assay [15] deals with Candida albicans. In words: In vitro concentration causing 50% inhibition of Candida albicans with percentage of resistant strains %R = 41.66 (MIC > 64 ug/mL) at a range of 0.25-4 ug/mL.
Assay [16] concerns Candida albicans. The assay can be described thus: In vitro concentration causing 90% inhibition of Candida albicans with percentage of resistant strains %R = 41.66 (MIC > 64 ug/mL) at a range of 0.25-4 ug/mL.
For assay [17], the system named is Candida albicans. In words: In vitro minimal inhibitory concentration against Candida albicans with percentage of resistant strains %R = 50 (MIC > 64 ug/mL) at a range of 0.125-2 ug/mL.
For assay [18], the system named is Candida albicans. In words: In vitro concentration causing 50% inhibition of Candida albicans with percentage of resistant strains %R = 50 (MIC > 64 ug/mL) at a range of 0.125-2 ug/mL.
The subject of assay [19] is Candida albicans. The assay can be described thus: In vitro concentration causing 90% inhibition of Candida albicans with percentage of resistant strains %R = 50 (MIC > 64 ug/mL) at a range of 0.125-2 ug/mL.
The test system of assay [20] is Candida albicans. The assay can be described thus: In vitro minimal inhibitory concentration against Candida albicans with percentage of resistant strains %R = 50 (MIC > 64 ug/mL) at a range of 0.5-2 ug/mL.
Assay [21] relates to Candida albicans. The assay can be described thus: In vitro concentration causing 50% inhibition of Candida albicans with percentage of resistant strains %R = 50 (MIC > 64 ug/mL) at a range of 0.5-2 ug/mL.
For assay [22], the system named is Candida albicans. In words: In vitro concentration causing 90% inhibition of Candida albicans with percentage of resistant strains %R = 50 (MIC > 64 ug/mL) at a range of 0.5-2 ug/mL.
The test system of assay [23] is Candida albicans. In words: In vitro minimal inhibitory concentration against Candida albicans with percentage of resistant strains %R = 50 (MIC > 64 ug/mL) at a range of 0.5-16 ug/mL.
The test system of assay [24] is Candida albicans. In words: In vitro concentration causing 50% inhibition of Candida albicans with percentage of resistant strains %R = 50 (MIC > 64 ug/mL) at a range of 0.5-16 ug/mL.
The test system of assay [25] is Candida albicans. The assay can be described thus: In vitro concentration causing 90% inhibition of Candida albicans with percentage of resistant strains %R = 50 (MIC > 64 ug/mL) at a range of 0.5-16 ug/mL.

Take `Cn1cc(-c2ccc(-n3cccc3)cc2)c(C(c2ccc(Cl)cc2Cl)n2ccnc2)c1` (stereo unspecified): in assay [1], the MIC worked out at 3.12 mg/L (≈ 6.97 µM). The MIC50 in assay [2] worked out at 4 mg/L (≈ 8.94 µM). The compound also had an MIC90 in [3] of 4 mg/L (≈ 8.94 µM). In [4], the Ratio is 0.62.
Compound `CCn1cc(-c2ccc(Cl)cc2Cl)c(C(c2ccc(Cl)cc2Cl)n2ccnc2)c1` (stereo unspecified) registered an MIC in assay [5] of 1.21 mg/L (≈ 2.6 µM). The same compound gave an MIC50 in assay [6] of 1 mg/L (≈ 2.15 µM). The compound also displayed an MIC90 in assay [7] of 2 mg/L (≈ 4.3 µM). Besides, in [4], the Ratio came out at 0.23.
In the case of `CCCn1cc(-c2ccc(Cl)cc2Cl)c(C(c2ccc(Cl)cc2Cl)n2ccnc2)c1` (stereo unspecified), the minimum inhibitory concentration (MIC) in assay [8] was > 64 mg/L. Moreover, the MIC50 in assay [9] is > 64 mg/L. Also, in assay [10], the MIC90 is > 64 mg/L.
In [11], `Cn1cc(-c2ccc(Cl)cc2Cl)c(C(c2ccc(Cl)cc2Cl)n2ccnc2)c1` (stereo unspecified) returned an MIC of 14.6 mg/L (≈ 32.4 µM). In [12], this compound yielded an MIC50 of 8 mg/L (≈ 17.7 µM). In addition, the MIC90 in assay [13] worked out at 32 mg/L (≈ 70.9 µM). The Ratio in [4] amounted to 2.9.
With `CCn1cc(-c2ccc(Cl)cc2Cl)c(C(c2ccccc2)n2ccnc2)c1` (stereo unspecified), in [14], the MIC amounted to 1.46 mg/L (≈ 3.68 µM). Also, the MIC50 in assay [15] was 1 mg/L (≈ 2.52 µM). In assay [16], this compound gave an MIC90 of 2 mg/L (≈ 5.05 µM). In addition, the Ratio in assay [4] stood at 0.33.
Take `Cn1cc(-c2ccc(Cl)cc2)c(C(c2ccc(Cl)cc2Cl)n2ccnc2)c1` (stereo unspecified): in [17], the minimum inhibitory concentration (MIC) turned out to be 1.31 mg/L (≈ 3.14 µM). The compound further had an MIC50 in assay [18] of 1 mg/L (≈ 2.4 µM). For the same compound, the MIC90 in assay [19] was found to be 2 mg/L (≈ 4.8 µM). For the same compound, the Ratio in assay [4] was 0.28.
On to `Clc1ccc(C(c2c[nH]cc2-c2cccc3ccccc23)n2ccnc2)c(Cl)c1` (stereo unspecified), for which the MIC in [20] was found to be 1 mg/L (≈ 2.39 µM). The compound also came in with an MIC50 in assay [21] of 0.5 mg/L (≈ 1.2 µM). The compound also gave an MIC90 in assay [22] of 2 mg/L (≈ 4.78 µM). Also, the Ratio in [4] is listed as 0.21.
Turning to `Cn1cc(-c2cccc3ccccc23)c(C(c2ccc(Cl)cc2Cl)n2ccnc2)c1` (stereo unspecified), the MIC in [23] is 4.58 mg/L (≈ 10.6 µM). The compound further came in with an MIC50 in assay [24] of 4 mg/L (≈ 9.25 µM). The compound also returned an MIC90 in assay [25] of 16 mg/L (≈ 37 µM). Moreover, the Ratio in assay [4] was determined as 0.94.
